Screening data (PubChem BioAssay)
HIF act: HIF pathway transcriptional activators, primary screen, cell-based, U2OS HRE-luciferase, luminescence; U2OS HRE-luciferase reporter; normalized: DMSO 0%, desferrioxamine 100%; activation, % at 7.5 µM (by protocol); actives 0.32% (n = 300,000); AID 1910, 2009;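 active = mean activation of at least 10% of the iron chelator positive control signal, with at least half of replicates also reaching 10%; inconclusive = mean and replicate majority disagree about reaching 10%; inactive = mean and most replicates under 10%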
T cruzi inh: inhibitors of intracellular T. cruzi growth, primary screen, luminescence, NIH3T3 host cells; T. cruzi beta-gal in NIH3T3, 90 h; inhibition, % (no concentration beside the values); actives 1.4% (n = 300,000); AID 1885, 2009;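 active = mean inhibition across valid replicates above about 55%, limit read from the data; inconclusive = mean below that limit but half or more replicates reach it; inactive = mean below it, under half of replicates reach it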;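 note: signal also drops with host cell toxicity which is not excluded here; 0% = plate median of DMSO wells and 100% = zero luminescence signal; higher percent means less beta-gal luminescence so fewer parasites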
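Incubation – ≥90 h infection period, 3 h prior cell attachment · System – NIH/3T3 fibroblasts plus reporter T. cruzi · Doses – compound pinned at 50 nL/well, DMSO · Read-out basis – percent inhibition of parasite-derived β-gal signal · Signal – luminescent β-galactosidase signal after 60 min lysis · Also added – 5000 T. cruzi trypomastigotes/well · Medium – Low-serum DMEM with 2% FBS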
Beta cell apopt: inhibitors of cytokine-induced beta cell apoptosis, primary screen, luminescence. protection from apoptosis, % (concentration not given with the values). actives 0.8% (n = 300,000). INS-1E cytokine-induced death, ATP luminescence, 48 h; percent of positive-control rescue, neutral wells zero;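 active = Every replicate reaches about 75%, or at least half do and their mean reaches it too, limit read from the data; inconclusive = At least half of replicates reach the limit but their mean does not; inactive = Under half of replicates reach the limit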;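 note: 0% = cytokine-treated negative control wells and 100% = positive control rescue; higher means more ATP so stronger rescue from cytokine killing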
SKKanGAS inh: S. pyogenes SKKanGAS growth inhibitors in kanamycin, primary screen, streptokinase expression inhibitor project, SKKanGAS strain, BacTiter-Glo luminescence; actives 1.3% (n = 300,000); inhibition, % at 7.5 µM; 6 h;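 active = mean replicate score, as percent of positive control median, at least 50; inconclusive = mean below 50 but one replicate at or above 50; inactive = mean and every replicate below 50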;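 note: strain carries kanamycin resistance gene driven by streptokinase promoter and grows in 40 µg/ml kanamycin; loss of luminescence reflects streptokinase promoter inhibition or plain growth inhibition; 0% = median of DMSO wells and 100% = positive control at its reference dose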
CSC inhib: cancer stem cell viability inhibitors, primary screen, luminescence; actives 1.1% (n = 300,000); cancer stem cell-like cells viability; inhibition, % at 7.5 µM; AID 2717, 2010; in the data active = inhibition above about 75%; inconclusive = no clear call, values can overlap the other calls; tested in HMLE shEcad cells
PfHsp90 yeast 2: growth inhibition of PfHsp90-expressing yeast, primary screen, antimalarial PfHsp90 inhibitor project, S. cerevisiae, BacTiter-Glo luminescence, single point, set 2 | BacTiter-Glo ATP, 48 h; yeast lacking PDR1 and PDR3 efflux regulators | inhibition, % at 9.4 µM | actives 0.32% (n = 310,000);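 active = every replicate shows inhibition above about 80%, whatever the replicate mean, limit read from the data; inconclusive = mean inhibition reaches the set limit but some replicate falls short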;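 note: 0% = DMSO neutral controls and 100% = 20 µM radicicol positive controls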
* = called active by the depositor; ? = inconclusive; . = no result shown. An excerpt weighted towards active compounds, which were near 3.6% of everything screened.

SMILES	HIF act	T cruzi inh	Beta cell apopt	SKKanGAS inh	CSC inhib	PfHsp90 yeast 2
COc1ccc(NC(=O)CN(C)C(=O)c2ccc(C)c(S(=O)(=O)N3CCCCC3)c2)cc1	.	.	.	.	.	13
O=C(NNC1=C(C(=O)C(F)(F)F)CCC1)c1cccc(Cl)c1	0	6	18	96*	113*	51
O=C(C[C@H]1C/C=C\C[C@@H](Cc2ccc(F)cc2)C(=O)OC[C@H]2CCCN2C1=O)NCCO	.	.	1	.	.	22
Cc1ccsc1/C=N/Nc1ccc(F)cc1F	4	13	2	10	49	1
COc1ccccc1N1C(=O)C2C(C(=O)c3ccccc3)=NN(c3ccccc3OC)C2C1=O (centres undefined)	0	1	1	15	-14	-4
O=C(/C=C/c1ccc([N+](=O)[O-])cc1)/C=C/c1ccco1	1	22	2	7	76*	16
O=C(NN1C(=O)c2cc(Br)ccc2NC1c1ccccc1Cl)c1ccncc1 (centres undefined)	0	-1	4	-7	-7	-6
Cc1nn2c(SCC(=O)c3cccs3)cc(C(C)(C)C)nc2c1-c1ccccc1	0	59*	11	20	37	3
COc1cc2nc(N3CCNCC3)nc(N)c2cc1OC	0	32	-7	7	2	18
COc1ccc(C)cc1N/C(N)=N/c1nc(C)cc(C)n1	0	-16	13	-1	-5	0
Cc1ccc(C)c(N/C(N)=N/c2nc(C)cc(C)n2)c1	0	65*	-8	-15	4	2
Fc1cccc(NC(=S)N2CCn3cccc3C2c2cccnc2)c1 (centres undefined)	1	63*	-2	-2	7	.
CC(C)[C@@H](C(=O)NC1CCN(Cc2ccccc2)CC1)N1C(=O)N2CCc3c([nH]c4ccccc34)[C@@]2(C)C1=O	0	?	1	2	9	-23
COc1ccc(OC)c2sc(NC(=O)CCS(=O)(=O)c3ccccc3)nc12	0	-61	25	-11	109*	6
Cc1ccc(C(=O)CC(=O)c2cc(Cl)ccc2O)cc1	1	-9	6	126*	.	-9
CC(=O)Nc1ccc(C=NNc2ccc([N+](=O)[O-])cn2)cc1	.	.	.	.	.	6
CCCCCc1cc(=O)oc2c(C(CCN(CC)CC)c3ccc(OC)cc3)c(OC)cc(OC)c12 (centres undefined)	-7	47	98*	10	13	3
CCOc1cc(C)c(C(C)C)cc1S(=O)(=O)N1CC(C)OC(C)C1 (centres undefined)	0	11	-3	6	5	-6
O=C(Nc1ccccc1)C1CC2CCC1C2 (centres undefined)	-28	-10	0	0	-3	-5
CN(C)/C=C/C(=O)/C=C/c1cn(-c2ncc(C(F)(F)F)cc2Cl)c2ccccc12	0	8	5	18	36	121*
CCCc1ccc(-c2cc(NC(=O)CSc3n[nH]c(N)n3)n(-c3ccccc3)n2)cc1	2	28	-6	4	91*	-18
Cc1cc(N2CCC(C)CC2)nc(-n2nc(C)cc2C)n1	0	27	64	95*	-9	18
CC(C)(C)C1=CC(=O)C(=O)C(C(C)(C)C)=C1	0	74*	0	-4	62	103*
Cc1ccc2[nH]c(-c3cccc(F)c3)cc(=O)c2c1	4	-1	11	6	58	-1
